Test results taken from ChEMBL document CHEMBL1255177, “Search for influence of spatial properties on affinity at α1-adrenoceptor subtypes for phenylpiperazine derivatives of phenytoin” (Bioorg Med Chem Lett, 2010).

Key:
[1] = target: T1, Alpha-1D adrenergic receptor (Rattus norvegicus, UniProt P23944); test: Antagonist activity at adrenergic Alpha-1D receptor in rat aorta; type: functional, tissue-based; settings: read-out: pA2 (converted)
T1 sequence (P23944 whole entry): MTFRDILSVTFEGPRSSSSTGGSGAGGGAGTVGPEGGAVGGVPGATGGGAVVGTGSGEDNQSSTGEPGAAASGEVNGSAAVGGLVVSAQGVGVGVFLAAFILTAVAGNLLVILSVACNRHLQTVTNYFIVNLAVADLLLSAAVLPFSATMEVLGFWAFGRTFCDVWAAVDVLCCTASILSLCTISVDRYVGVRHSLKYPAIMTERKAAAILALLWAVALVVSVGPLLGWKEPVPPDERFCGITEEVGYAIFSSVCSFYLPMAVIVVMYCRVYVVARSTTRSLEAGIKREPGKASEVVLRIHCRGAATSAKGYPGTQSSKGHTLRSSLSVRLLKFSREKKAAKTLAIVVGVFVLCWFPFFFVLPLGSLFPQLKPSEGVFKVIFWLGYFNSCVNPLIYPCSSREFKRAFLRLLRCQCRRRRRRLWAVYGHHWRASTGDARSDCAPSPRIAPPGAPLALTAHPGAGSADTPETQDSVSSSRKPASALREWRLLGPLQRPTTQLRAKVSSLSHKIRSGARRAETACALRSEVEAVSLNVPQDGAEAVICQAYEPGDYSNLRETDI
Summary of the method: (§1)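 Isolated tissues: guinea pig spleen (α1B), rat aorta (α1D), rat tail artery (α1A). Two cumulative noradrenaline concentration-response curves per tissue, 60 min apart, without then with antagonist. Apparent pA2 = −log[B] + log(r − 1), where r is the ratio of agonist EC50 with and without antagonist. EC50 taken at the curve midpoint. Means ± SEM, 4–8 separate experiments.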

[2] = target: Alpha-1 adrenergic receptor (Rattus norvegicus); test: Binding affinity to adrenergic alpha1 receptor in rat brain
[3] = target: Alpha-1B adrenergic receptor (Cavia porcellus); test: Antagonist activity at adrenergic Alpha-1B receptor in guinea pig spleen; settings: read-out: pA2 (converted)
[4] = target: T2, Alpha-1A adrenergic receptor (Rattus norvegicus, UniProt P43140); test: Antagonist activity at adrenergic alpha1A receptor in rat tail artery; type: functional, tissue-based; settings: read-out: pA2 (converted); summary of the method: as §1
T2 sequence (P43140 whole entry): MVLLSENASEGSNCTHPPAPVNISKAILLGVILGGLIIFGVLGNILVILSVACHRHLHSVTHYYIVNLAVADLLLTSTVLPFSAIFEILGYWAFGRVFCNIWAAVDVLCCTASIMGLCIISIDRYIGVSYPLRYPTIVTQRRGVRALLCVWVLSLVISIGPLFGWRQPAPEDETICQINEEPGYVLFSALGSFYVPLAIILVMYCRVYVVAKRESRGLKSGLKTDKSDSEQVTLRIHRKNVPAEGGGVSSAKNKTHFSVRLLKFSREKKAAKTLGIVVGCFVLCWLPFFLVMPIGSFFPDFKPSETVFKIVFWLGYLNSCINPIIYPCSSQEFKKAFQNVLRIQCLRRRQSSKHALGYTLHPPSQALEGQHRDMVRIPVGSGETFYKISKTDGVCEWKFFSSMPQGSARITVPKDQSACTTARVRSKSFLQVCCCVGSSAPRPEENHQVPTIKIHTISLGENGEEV

Kb [1] [nM]	Ki [2] [nM]	Kb [3] [nM]	Kb [4] [nM]	SMILES
245	562	1820	891	CN1C(=O)N(CC(O)CN2CCN(c3ccccc3F)CC2)C(c2ccccc2)(c2ccccc2)C1=O (centres undefined)
141				COc1ccccc1N1CCN(CC(O)CN2C(=O)N(C)C(=O)C2(c2ccccc2)c2ccccc2)CC1 (centres undefined)
195				CCOc1ccccc1N1CCN(CC(O)CN2C(=O)N(C)C(=O)C2(c2ccccc2)c2ccccc2)CC1 (centres undefined)

Second part, the molecule before the results:

SMILES	Kb [1] [nM]	Ki [2] [nM]	Kb [3] [nM]	Kb [4] [nM]
CCOC(=O)C(C)N1C(=O)N(CC(O)CN2CCN(c3ccccc3OC)CC2)C(c2ccccc2)(c2ccccc2)C1=O (centres undefined)	70.8			
COC(=O)CN1C(=O)N(CC(O)CN2CCN(c3ccccc3)CC2)C(c2ccccc2)(c2ccccc2)C1=O (centres undefined)	4370			
COc1ccccc1N1CCN(CC(O)CN2C(=O)NC(=O)C2(c2ccccc2)c2ccccc2)CC1 (centres undefined)	112			
CCOC(=O)CN1C(=O)N(CC(O)CN2CCN(c3ccccc3OC)CC2)C(c2ccccc2)(c2ccccc2)C1=O (centres undefined)	1350			
CCOc1ccccc1N1CCN(CC(O)CN2C(=O)N(C(C)C(=O)OC)C(=O)C2(c2ccccc2)c2ccccc2)CC1 (centres undefined)	269			
COC(=O)C(C)N1C(=O)N(CC(O)CN2CCN(c3ccccc3OC)CC2)C(c2ccccc2)(c2ccccc2)C1=O (centres undefined)	347	105	851	155
COC(=O)CN1C(=O)N(CC(O)CN2CCN(c3ccccc3OC)CC2)C(c2ccccc2)(c2ccccc2)C1=O (centres undefined)	295	200	1260	224
